Publication PMC2174336 (The Journal of Cell Biology, 2001)
One block for each molecule: values may come before it. Bridges are numbered along the chain shown (N, C = ends). Where no end group is shown, it is not given here.

Assays:
[1] = system: αM subunit I domain; assay: LLG-C4-GST binding to purified αM subunit I domain; conditions: LLG-C4-GST 10 μg/ml; for inhibition of LLG-C4-GST binding to the I domain: peptide 100 μM, triplicate wells
Outline: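 The αM I domain was expressed as a GST fusion in E. coli, purified on glutathione beads and released by thrombin cleavage; it was then coated on wells. Peptide–GST fusion or GST at the indicated concentrations (10 μg/ml in methods) was incubated 1 h in 25 mM octylglucoside/TBS/1 mM MnCl2. Bound protein was detected with Eu3+-labelled anti-GST antibodies. Triplicate wells, three experiments.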

[2] = system: THP-1 cells; assay: Inhibition of THP-1 cell adhesion to LLG-C4-GST or LLG-C4 substratum; format: cell-based
Outline: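 THP-1 cells were mixed in suspension with test peptides at the indicated final concentrations, or with 2.5 mM EDTA. They were then incubated 60 min in wells coated with peptide–GST fusion. Unbound cells were removed by PBS washing and bound cells quantitated by phosphatase assay. Mean of triplicate wells; repeated in two further experiments.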

[3] = system: THP-1 cells; assay: THP-1 cell adhesion to immobilized peptides or GST fusion proteins; format: cell-based; conditions: 60 min; for THP-1 cell binding to substance coated on microtiter wells: phorbol ester–activated THP-1 cells, phosphatase assay
Outline: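 Proteins or synthetic peptides coated at 2 μg per well in TBS unless indicated; polymerised peptide made with 0.25% final glutaraldehyde. Wells blocked with 5% BSA and washed with PBS. Cells were preactivated for 30 min at room temperature in serum-free medium with 50 nM phorbol dibutyrate or 200 μM activating peptide. Then 10^5 cells/well were incubated 60 min at 37°C. Bound cells were read by cellular phosphatase assay.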

[4] = system: Jurkat cells; assay: Jurkat cell adhesion to ICAM-1-Fc; format: cell-based
[5] = system: THP-1 cells; assay: THP-1 cell migration on fibrinogen-coated Transwell filters; format: cell-based; conditions: 200 μM; 8-μm Transwell; 10% serum; 18 h; n = 6
Outline: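 Both faces of 8-μm-pore Transwell filters were coated with fibrinogen or peptide–GST fusion (40 μg/ml; GST control) and blocked with 5% BSA. THP-1 cells (5×10^4) were placed in the upper chamber in 10% serum medium, ± test peptides at 200 μM; the lower chamber held the same medium. After 18 h at 37°C, filters were methanol-fixed and stained with 0.1% toluidine blue. Cells on the lower surface were counted microscopically.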

[6] = system: αMβ2 integrin; assay: Phage binding to purified αMβ2 integrin; conditions: phage-displayed peptide; data not shown
[7] = system: THP-1 cells; assay: THP-1 cell adhesion to von Willebrand factor; format: cell-based; conditions: data not shown
Outline: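 THP-1 cells were incubated 60 min at 37°C in wells coated with von Willebrand factor or fibronectin (2 μg per well, BSA-blocked), with test peptides at the indicated concentrations. Unbound cells were washed off with PBS and bound cells read by phosphatase assay. Triplicate wells.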

[8] = system: T cells; assay: T cell binding to TNF-α-stimulated Eahy926 endothelial cell monolayer; format: cell-based; conditions: peptide 50 μM; 45 min; phosphatase assay; triplicate wells
Outline: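 Eahy926 endothelial cells were seeded at 5×10^4/well, grown 3 d, then stimulated 16 h with TNF-α (10 ng/ml). Blood T cells were isolated by Ficoll-Hypaque and nylon wool. T cells (1.5×10^5/well) were bound 30 min at 4°C then 15 min at 37°C, with test or control peptide at 50 μM. Unbound cells were removed by immersing the plate in PBS. Phosphatase assay; triplicate wells.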

[9] = system: THP-1 cells; assay: THP-1 adhesion to A2 domain-deleted von Willebrand factor; format: cell-based; conditions: phosphatase assay; triplicate wells
Outline: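 Wild-type or A2-domain-deleted recombinant von Willebrand factor was captured on wells coated with anti-von Willebrand factor antibody D′-D3. THP-1 cells were incubated with competitor peptides at the stated concentrations. Bound cells were read by phosphatase assay, expressed relative to wild-type von Willebrand factor binding (100%). Triplicate wells; similar in two further experiments.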

[10] = system: αMβ2 integrin; assay: LLG-C4-GST binding to immunocaptured αMβ2 integrin; conditions: integrin immunocaptured with MEM170 or OKM1
Outline: (§1)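 Integrins from buffy-coat lysate in 1% octylglucoside/1 mM MnCl2/TBS were captured for 2 h at 4°C on wells coated with subunit antibodies (MEM170, OKM1 or 2E7), then washed five times. Peptide–GST fusion or GST (10 μg/ml; 2 μg/well per legend) bound 1 h in 25 mM octylglucoside/TBS/1 mM MnCl2, ± EDTA. Detection by Eu3+-chelate-labelled anti-GST antibody fluorescence. Repeated three times.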

[11] = system: β2 integrin; assay: LLG-C4-GST binding to integrin immunocaptured with β2 subunit antibody 2E7; conditions: β2 subunit antibody 2E7 used for immunocapture
Outline: as §1

[12] = system: αXβ2 integrin–transfected L cells; assay: Binding of αXβ2 integrin-transfected L cells to LLG-C4-GST; format: cell-based, mouse; conditions: three experiments in triplicate wells
Outline: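 αXβ2-transfected mouse L cells were incubated in wells coated with peptide–GST fusion or GST (2 μg/well, BSA-blocked), 60 min at 37°C, 10^5 cells/well. The β2-blocking antibody 7E4 or EDTA served as competitors. After PBS washing, bound cells were read by phosphatase assay and given as percentage adhesion. Triplicate wells; three experiments.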

[13] = biological target: β2 integrins of THP-1 cells (adhesion to LLG-C4 substrata)
[14] = biological target: β2 integrins of THP-1 cells (adhesion to LLG-C4 substrata); remark: listed apart in the source

inhibition of LLG-C4-GST binding to the I domain [1]: blocked
Molecule: CPCFLLGCC [LLG-C4 (1)]

affinity to αMβ2 in phage-binding experiments in comparison to the other clones [6]: higher affinity
Molecule: CPCFLLGCC (also: bicyclic or more (positions not given here)) [LLG-C4]
THP-1 cell binding to substance coated on microtiter wells [3]: bound strongly

inhibition of LLG-C4-GST binding to the I domain [1]: did not inhibit
Molecule: CPCFLLGCC [LLG-C4 (2)]

effect of EDTA on LLG-C4-GST binding to αMβ2 integrin [10]: inhibited the binding
effect of EDTA on LLG-C4-GST binding to integrin captured with 2E7 [11]: only partially inhibited
effect of EDTA on LLG-C4-GST binding to the I domain ([1]; EDTA 2.5 mM): blocked the binding
Molecule: O=C(O)CN(CCN(CC(=O)O)CC(=O)O)CC(=O)O [EDTA]
effect of EDTA on THP-1 binding to LLG-C4-GST ([2]; EDTA 2.5 mM, phorbol ester–activated cells): abolished the binding
binding of αXβ2-transfected L cells to LLG-C4-GST, effect of competitor [12]: inhibited

Further lines, the molecule ahead of its results:

Molecule: CAAGC (disulfide)
competition of THP-1 cell adhesion on LLG-C4-GST (in words) ([2]; LLG-C4-GST substratum): only a weak competitor

Molecule: CPCFLLGCC (also: bicyclic or more (positions not given here)) [C(1-9;3-8)]
THP-1 cell binding to peptide cross-linked with glutaraldehyde ([3]; peptide coated in presence of glutaraldehyde, 10^5 cells per well): inactive even after the cross-linking
THP-1 cell binding to substance coated on microtiter wells [3]: failed to bind
fold less active than C(1-8;3-9), THP-1 cell adhesion on LLG-C4-GST ([2]; relative to C(1-8;3-9)): 20 fold
inhibition of Jurkat cell adhesion to ICAM-1-Fc (in words) [4]: severalfold less active and had hardly any effect
effect on THP-1 cell migration on fibrinogen [5]: inhibited only partially

Molecule: CLLGC (disulfide)
concentrations at which THP-1 cell adhesion on LLG-C4-GST was readily inhibited ([2]; LLG-C4-GST substratum, phosphatase assay): ≥ 1 mM
inhibition of THP-1 binding to von Willebrand factor at 500 μM [7]: inhibited

Molecule: ACDCRGDCFCG (also: bicyclic or more (positions not given here)) [RGD-4C]
effect on T cell binding to TNF-α–stimulated endothelial cells [8]: no effect
effect on THP-1 adhesion to the A2-deleted von Willebrand factor [9]: blocked

Molecule: CLLGC (also: cyclic, type of ring not given here) [CLLGC peptide]
inhibition of THP-1 cell adhesion on LLG-C4-GST (blocks m22 with m1) [13]: > 1 mM

Molecule: CPCFLLGCC (disulfide 1-8, 3-9) [C(1-8;3-9) peptide]
IC50 of inhibition of THP-1 cell adhesion on LLG-C4-GST (blocks m22 with m1) [14]: 20 µM
